Results from ChEMBL document CHEMBL3808334, “Synthesis and in vitro evaluation of novel triazine analogues as anticancer agents and their interaction studies with bovine serum albumin” (Eur J Med Chem, 2016).

Tests used:
Format in all cases: functional
SK-MEL-2 [1] = experiment: Growth inhibition of human SK-MEL-2 cells assessed as cell growth at 10 uM incubated for 48 hrs by sulforhodamine B assay; details: SK-MEL-2, 48 h, read-out: Activity
[2] = Growth inhibition of human colon cancer cells incubated for 48 hrs by sulforhodamine B assay; details: Cancer cell lines; for CC50: read-out: LC50 (the source's name)
[3] = Growth inhibition of human LOXIMVI cells assessed as cell growth at 10^-7 M incubated for 48 hrs by sulforhodamine B assay; details: LOX IMVI, read-out: Activity
[4] = Growth inhibition of human MOLT4 cells assessed as cell growth at 10^-6 M incubated for 48 hrs by sulforhodamine B assay; details: MOLT-4, 48 h, read-out: Activity
[5] = Growth inhibition of human HCC2998 cells assessed as cell growth at 10^-5 M incubated for 48 hrs by sulforhodamine B assay; details: HCC 2998, 48 h, read-out: Activity
In short: (§1)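 Cells seeded at 5,000–40,000/well according to doubling time and preincubated 24 h at 37 °C, 5% CO2. Time-zero plates were TCA-fixed. DMSO concentrate was diluted in medium with 50 µg/ml gentamicin to give five concentrations (10-fold or ½ log steps), then exposed 48 h. Cells were TCA-fixed, stained with 0.4% SRB and read at 515 nm. Percent growth was taken against time-zero and control; GI50, TGI and LC50 derived.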

[6] = Growth inhibition of human MOLT4 cells assessed as cell growth at 10^-8 M incubated for 48 hrs by sulforhodamine B assay; details: MOLT-4, 48 h, read-out: Activity
ACHN = experiment: Growth inhibition of human ACHN cells assessed as cell growth at 10^-7 M incubated for 48 hrs by sulforhodamine B assay; details: read-out: Activity
In short: (§2)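 Five-dose assay: five concentrations from 10-fold or ½-log serial dilutions. Cells are plated at 5,000–40,000 per well according to doubling time, grown 24 h, then exposed 48 h at 37 °C, 5% CO₂. Fixed with cold 50% TCA (final addition) for 60 min at 4 °C and stained with 0.4% SRB in 1% acetic acid. Bound dye is solubilized in 10 mM Tris base and read at 515 nm. GI₅₀ is where [(Ti−Tz)/(C−Tz)]×100 = 50, with a time-zero plate as Tz.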

SR = experiment: Growth inhibition of human SR cells incubated for 48 hrs by sulforhodamine B assay
In short: (§3)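 Cells were plated at 5,000–40,000 per well according to doubling time and preincubated 24 h at 37 °C in 5% CO2; time-zero plates were then TCA-fixed. Five concentrations (10-fold or ½-log dilutions, DMSO stock) were incubated 48 h. Cells were TCA-fixed, stained with 0.4% SRB and read at 515 nm. GI50 was taken where [(Ti−Tz)/(C−Tz)]×100 = 50.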

SK-MEL-2 [7] = experiment: Growth inhibition of human SK-MEL-2 cells assessed as cell growth at 10^-7 M incubated for 48 hrs by sulforhodamine B assay; details: SK-MEL-2, 48 h, read-out: Activity
SN12C = experiment: Growth inhibition of human SN12C cells assessed as cell growth at 10^-7 M incubated for 48 hrs by sulforhodamine B assay; details: read-out: Activity
[8] = Growth inhibition of human Hs 578T cells assessed as cell growth at 10^-6 M incubated for 48 hrs by sulforhodamine B assay; details: read-out: Activity
[9] = Growth inhibition of human SKOV3 cells assessed as cell growth at 10^-6 M incubated for 48 hrs by sulforhodamine B assay; details: SK-OV-3, 48 h, read-out: Activity
[10] = Growth inhibition of human RPMI8226 cells assessed as cell growth at 10^-6 M incubated for 48 hrs by sulforhodamine B assay; details: RPMI-8226, 48 h, read-out: Activity
[11] = Growth inhibition of human SF268 cells assessed as cell growth at 10^-6 M incubated for 48 hrs by sulforhodamine B assay; details: SF-268, 48 h, read-out: Activity
[12] = Growth inhibition of human BT549 cells assessed as cell growth at 10^-6 M incubated for 48 hrs by sulforhodamine B assay; details: BT-549, 48 h, read-out: Activity; in short: as §2
[13] = Growth inhibition of human UACC62 cells incubated for 48 hrs by sulforhodamine B assay; details: UACC-62, 48 h; in short: as §3
786-0 = experiment: Growth inhibition of human 786-0 cells assessed as cell growth at 10^-7 M incubated for 48 hrs by sulforhodamine B assay; details: 786-0, 48 h, read-out: Activity; in short: as §2
[14] = Growth inhibition of human HOP92 cells assessed as cell growth at 10^-7 M incubated for 48 hrs by sulforhodamine B assay; details: HOP-92, 48 h, read-out: Activity
[15] = Growth inhibition of human RXF393 cells assessed as cell growth at 10^-4 M incubated for 48 hrs by sulforhodamine B assay; details: RXF 393, 48 h, read-out: Activity
[16] = Growth inhibition of human PC3 cells assessed as cell growth at 10^-8 M incubated for 48 hrs by sulforhodamine B assay; details: PC-3, 48 h, read-out: Activity
[17] = Growth inhibition of human HCT15 cells assessed as cell growth at 10^-5 M incubated for 48 hrs by sulforhodamine B assay; details: HCT-15, 48 h, read-out: Activity; in short: as §1
[18] = Growth inhibition of human BT549 cells assessed as cell growth at 10^-5 M incubated for 48 hrs by sulforhodamine B assay; details: BT-549, 48 h, read-out: Activity; in short: as §2
[19] = Growth inhibition of human Caki1 cells assessed as cell growth at 10^-6 M incubated for 48 hrs by sulforhodamine B assay; details: CAKI-1, 48 h, read-out: Activity; in short: as §1
[20] = Growth inhibition of human HOP62 cells incubated for 48 hrs by sulforhodamine B assay; details: HOP-62, 48 h; in short: as §1
[21] = Growth inhibition of human SF268 cells incubated for 48 hrs by sulforhodamine B assay; details: SF-268, 48 h; in short: as §3
SK-MEL-28 = experiment: Growth inhibition of human SK-MEL-28 cells assessed as cell growth at 10^-6 M incubated for 48 hrs by sulforhodamine B assay; details: SK-MEL-28, 48 h, read-out: Activity
[22] = Growth inhibition of human HCT116 cells assessed as cell growth at 10 uM incubated for 48 hrs by sulforhodamine B assay; details: HCT-116, 48 h, read-out: Activity
In short: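 Primary screen at one dose (10 µM) across 60 human cancer cell lines. Readout was growth percent relative to untreated control and time-zero.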

[23] = Growth inhibition of human RXF393 cells assessed as cell growth at 10^-8 M incubated for 48 hrs by sulforhodamine B assay; details: RXF 393, 48 h, read-out: Activity
[24] = read-out: LC50 (the source's name)
[25] = read-out: pLC50 (the source's name) (converted)

SMILES: Clc1ccc(-c2nc(Nc3ccc(-c4nc5ccccc5[nH]4)cc3)nc(N3CCOCC3)n2)cc1
- growth at 10 µM (SK-MEL-2 [1]): -71.3%
- GI50 [2]: 260 nM
- TGI [2]: 690 nM
- CC50 [2]: 2750 nM
- growth at 0.1 µM [3]: 94%
- growth at 1 µM [4]: -29%
- growth at 10 µM [5]: -57%
- growth at 0.01 µM [6]: 98%
- growth at 0.1 µM (ACHN): 99%
- GI50 (SR; read-out: GI50): 31 nM
- CC50 (SR; [24]): > 100000 nM
- GI50 (SR; read-out: pGI50 (converted)): 30.9 nM
- CC50 (SR; [25]): > 100000 nM
- growth at 0.1 µM (SK-MEL-2 [7]): 92%
- growth at 0.1 µM (SN12C): 92%
- growth at 1 µM [8]: 43%
- growth at 1 µM [9]: 102%
- growth at 1 µM [10]: -20%
- growth at 1 µM [11]: 3%
- growth at 1 µM [12]: 86%
- GI50 ([13]; read-out: GI50): 196 nM
- TGI ([13]; read-out: TGI): 432 nM
- GI50 ([13]; read-out: pGI50 (converted)): 195 nM
- TGI ([13]; read-out: pTGI (converted)): 437 nM
- growth at 0.1 µM (786-0): 92%
- growth at 0.1 µM [14]: 89%
- growth at 100 µM [15]: -30%
- growth at 0.01 µM [16]: 98%
- growth at 10 µM [17]: -76%
- growth at 10 µM [18]: -66%
- growth at 1 µM [19]: 76%
- GI50 ([20]; read-out: GI50): 1400 nM
- TGI ([20]; read-out: TGI): 3040 nM
- GI50 ([20]; read-out: pGI50 (converted)): 1410 nM
- TGI ([20]; read-out: pTGI (converted)): 3020 nM
- GI50 ([21]; read-out: GI50): 311 nM
- TGI ([21]; read-out: TGI): 1080 nM
- GI50 ([21]; read-out: pGI50 (converted)): 309 nM
- TGI ([21]; read-out: pTGI (converted)): 1070 nM
- growth at 1 µM (SK-MEL-28): 84%
- growth at 10 µM [22]: -85.5%
- growth at 0.01 µM [23]: 100%

SMILES: c1ccc2[nH]c(-c3ccc(Nc4nc(N5CCCCC5)nc(N5CCOCC5)n4)cc3)nc2c1
- growth at 10 µM (SK-MEL-2 [1]): -20.6%
- GI50 [2]: 2430 nM
- TGI [2]: 5520 nM
- CC50 [2]: 30200 nM
- growth at 0.1 µM [3]: 95%
- growth at 1 µM [4]: 97%
- growth at 10 µM [5]: 9%
- growth at 0.01 µM [6]: 99%
- growth at 0.1 µM (ACHN): 95%
- GI50 (SR; read-out: GI50): 731 nM
- CC50 (SR; [24]): > 100000 nM
- TGI (SR; read-out: TGI): 5730 nM
- GI50 (SR; read-out: pGI50 (converted)): 724 nM
- CC50 (SR; [25]): > 100000 nM
- TGI (SR; read-out: pTGI (converted)): 5750 nM
- growth at 0.1 µM (SK-MEL-2 [7]): 102%
- growth at 0.1 µM (SN12C): 94%
- growth at 1 µM [8]: 89%
- growth at 1 µM [9]: 102%
- growth at 1 µM [10]: 87%
- growth at 1 µM [11]: 96%
- growth at 1 µM [12]: 89%
- GI50 ([13]; read-out: GI50): 1960 nM
- TGI ([13]; read-out: TGI): 4320 nM
- GI50 ([13]; read-out: pGI50 (converted)): 1950 nM
- TGI ([13]; read-out: pTGI (converted)): 4370 nM
- growth at 0.1 µM (786-0): 97%
- growth at 0.1 µM [14]: 93%
- growth at 100 µM [15]: -46%
- growth at 0.01 µM [16]: 96%
- growth at 10 µM [17]: -49%
- growth at 10 µM [18]: -35%
- growth at 1 µM [19]: 87%
- GI50 ([20]; read-out: GI50): 1920 nM
- LC50 ([20]; read-out: LC50): 9730 nM
- TGI ([20]; read-out: TGI): 4320 nM
- GI50 ([20]; read-out: pGI50 (converted)): 1910 nM
- LC50 ([20]; read-out: pLC50 (converted)): 9770 nM
- TGI ([20]; read-out: pTGI (converted)): 4370 nM
- GI50 ([21]; read-out: GI50): 3210 nM
- CC50 [21, 24]: > 100000 nM
- TGI ([21]; read-out: TGI): 20100 nM
- GI50 ([21]; read-out: pGI50 (converted)): 3240 nM
- CC50 [21, 25]: > 100000 nM
- TGI ([21]; read-out: pTGI (converted)): 20000 nM
- growth at 1 µM (SK-MEL-28): 87%
- growth at 10 µM [22]: 9.65%
- growth at 0.01 µM [23]: 96%
